Assay results published in ChEMBL document CHEMBL2434867, “Synthesis and antioxidant activity of novel Mannich base of 1,3,4-oxadiazole derivatives possessing 1,4-benzodioxan” (Bioorg Med Chem, 2013).
Calls of active or inactive are those of the source. No cut-off for these calls is given here.

Tests used:
[1] = system: Liver; experiment: Antioxidant activity in KM mouse liver microsomes assessed as inhibition of lipid peroxidation after 60 mins; type: functional, Microsome; conditions: for IC50: 1 h; for inhibition: Microsome
Method in brief: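 Liver microsomes from adult male KM mice (8–12 weeks), protein by Bradford, used at 0.67 mg protein/mL with compounds at varying concentrations, 10 mM FeSO₄ and 0.1 mM ascorbic acid in 0.2 M potassium phosphate pH 7.4; 37 °C, 60 min. Stopped with 20% TCA plus 0.67% TBA, heated 100 °C 15 min, centrifuged; MDA-TBA read at 535 nm.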

[2] = Antioxidant activity assessed as ferric ion reducing activity using ferric-TPTZ by measuring concentration of compound with antioxidant capacity equivalent to ferrous sulfate at 0.5 mmol/L by FRAP assay; type: functional
[3] = Antioxidant activity assessed as ABTS radical scavenging activity after 6 mins; type: functional
[4] = system: Radical scavenging activity; experiment: Antioxidant activity assessed as DPPH free radical scavenging activity after 30 mins by spectrophotometric analysis; type: functional
Method in brief: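 Serial dilutions of compound (100 to 3.125 µg/mL) mixed 1:1 with 0.2 mmol/L DPPH in ethanol; ethanol blank, BHT control. A515 read after 0.5 h at 25 °C; IC50 = concentration giving 50% DPPH scavenging; three replicates, mean ± SD.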

[5] = Antioxidant activity against AAPH-induced DNA breakage in Escherichia coli pBR322 at 100 uM after 1 hr using ethidium bromide staining by agarose gel electrophoresis analysis; type: functional
Method in brief: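 Plasmid pBR322 DNA (4 µg/mL final) exposed to AAPH (4 mM final) in phosphate buffer (8.1 mM Na₂HPO₄, 1.9 mM NaH₂PO₄, 10.0 mM EDTA), 25 µL total; samples and Trolox standard added at 100 µM in DMSO; 37 °C, 1 h. Strand breakage resolved on 1% agarose gel in Tris-acetate-EDTA, 60 V, 100 min.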

| SMILES | IC50 [1] | Activity [2] | IC50 [3] | IC50 [4] | Activity [5] | inhibition [1] |
| --- | --- | --- | --- | --- | --- | --- |
| Cc1c(C)c2c(c(C)c1O)CCC(C)(C(=O)O)O2 (stereo not given) [TROLOX] | 183 µM | 294 µM | 6.19 µM | 30.2 µM |  |  |
| COC(=O)c1ccc2c(c1)OCCO2 |  | > 1000 µM | 13.8 µM | 87.4 µM |  |  |
| CCOc1ccccc1NCn1nc(-c2ccc3c(c2)OCCO3)oc1=S |  | 422 µM | 5.28 µM | 22.4 µM |  |  |
| S=c1oc(-c2ccc3c(c2)OCCO3)nn1CNc1cc(Cl)ccc1Cl |  | 899 µM | 5.42 µM | 35.1 µM |  |  |
| O=[N+]([O-])c1ccc(NCn2nc(-c3ccc4c(c3)OCCO4)oc2=S)c(Cl)c1 |  | > 1000 µM | 8.66 µM | 83.4 µM | Active | Active |
| Cc1cc(C(C)(C)C)c(O)c(C(C)(C)C)c1 [BUTYLATED HYDROXYTOLUENE] |  | 546 µM | 7.57 µM | 43.8 µM |  |  |
| Cc1ccccc1NCn1nc(-c2ccc3c(c2)OCCO3)oc1=S |  | 292 µM | 3.45 µM | 36.3 µM | Active | Active |
| Fc1ccc(NCn2nc(-c3ccc4c(c3)OCCO4)oc2=S)cc1 |  | 300 µM | 6.48 µM | 29.3 µM |  |  |
| S=c1oc(-c2ccc3c(c2)OCCO3)nn1CNc1ccc(Cl)cc1 |  | 584 µM | 7.27 µM | 31.3 µM |  |  |
| FC(F)(F)c1ccccc1NCn1nc(-c2ccc3c(c2)OCCO3)oc1=S |  | > 1000 µM | 9.22 µM | 68.3 µM |  |  |
| COc1ccccc1NCn1nc(-c2ccc3c(c2)OCCO3)oc1=S |  | 335 µM | 6.3 µM | 28.6 µM |  |  |
| O=[N+]([O-])c1ccccc1NCn1nc(-c2ccc3c(c2)OCCO3)oc1=S |  | > 1000 µM | 10.9 µM | 47.8 µM | Active | Active |
| S=c1oc(-c2ccc3c(c2)OCCO3)nn1CNc1ccc(Br)cc1 |  | 531 µM | 14.7 µM | 71.3 µM |  |  |
| S=c1oc(-c2ccc3c(c2)OCCO3)nn1CNc1ccccc1Cl |  | 532 µM | 7.23 µM | 30.5 µM |  |  |
| O=[N+]([O-])c1cccc(NCn2nc(-c3ccc4c(c3)OCCO4)oc2=S)c1 |  | > 1000 µM | 8.87 µM | 38.3 µM | Active | Active |
| COc1ccc(NCn2nc(-c3ccc4c(c3)OCCO4)oc2=S)cc1 |  | 493 µM | 5.83 µM | 31.8 µM |  |  |
| S=c1[nH]nc(-c2ccc3c(c2)OCCO3)o1 |  | 612 µM | 10.6 µM | 63.9 µM |  |  |
| Fc1cc(NCn2nc(-c3ccc4c(c3)OCCO4)oc2=S)cc(F)c1F | 110 µM | 240 µM | 2.92 µM | 19.6 µM | Active |  |

| SMILES | IC50 [1] | Activity [2] | IC50 [3] | IC50 [4] | Activity [5] | inhibition [1] |
| --- | --- | --- | --- | --- | --- | --- |
| Fc1cccc(NCn2nc(-c3ccc4c(c3)OCCO4)oc2=S)c1 |  | 398 µM | 6.62 µM | 35.6 µM |  |  |
| Cc1ccc(NCn2nc(-c3ccc4c(c3)OCCO4)oc2=S)cc1 |  | 434 µM | 5.7 µM | 25.2 µM |  |  |
| S=c1oc(-c2ccc3c(c2)OCCO3)nn1CNc1ccccc1 |  | 735 µM | 5.14 µM | 32.6 µM | Active | Active |
| S=c1[nH]nc(-c2ccccc2)o1 |  | > 1000 µM | 10.9 µM | 89.8 µM |  |  |
| S=c1oc(-c2ccc3c(c2)OCCO3)nn1CNc1cccc(Cl)c1 |  | 846 µM | 6.22 µM | 22.8 µM |  |  |
| S=c1oc(-c2ccc3c(c2)OCCO3)nn1CNc1ccc(Cl)cc1Cl |  | 593 µM | 8.71 µM | 43.5 µM |  |  |
| FC(F)(F)c1cc(NCn2nc(-c3ccc4c(c3)OCCO4)oc2=S)cc(C(F)(F)F)c1 |  | > 1000 µM | 9.32 µM | 89.3 µM |  |  |
| S=c1oc(-c2ccc3c(c2)OCCO3)nn1CNc1ccc(Cl)c(Cl)c1 |  | 763 µM | 6.84 µM | 36.2 µM |  |  |
| S=c1oc(-c2ccc3c(c2)OCCO3)nn1CNc1ccccc1Br |  | 440 µM | 12.7 µM | 36.1 µM |  |  |
| FC(F)(F)c1cccc(NCn2nc(-c3ccc4c(c3)OCCO4)oc2=S)c1 |  | > 1000 µM | 7.62 µM | 35.5 µM |  |  |
| Fc1cccc(F)c1NCn1nc(-c2ccc3c(c2)OCCO3)oc1=S |  | 268 µM | 3.32 µM | 21.8 µM | Active | Active |
| S=c1oc(-c2ccc3c(c2)OCCO3)nn1CNC1CCCCC1 |  | > 1000 µM | 18.4 µM | 94.4 µM |  |  |
| CCCCCCCCCCCCCCCCNCn1nc(-c2ccc3c(c2)OCCO3)oc1=S |  | > 1000 µM | 22.9 µM | 108 µM |  |  |
| O=[N+]([O-])c1ccc(NCn2nc(-c3ccc4c(c3)OCCO4)oc2=S)cc1 |  | > 1000 µM | 9.95 µM | 47.8 µM |  |  |
| S=c1oc(-c2ccc3c(c2)OCCO3)nn1CNc1cccc(Br)c1 |  | > 1000 µM | 10.8 µM | 51 µM |  |  |
| S=c1oc(-c2ccc3c(c2)OCCO3)nn1CNc1ccc(Br)cc1Br |  | > 1000 µM | 6.41 µM | 35.9 µM |  |  |
| Fc1ccccc1NCn1nc(-c2ccc3c(c2)OCCO3)oc1=S |  | 522 µM | 6.39 µM | 37.3 µM |  |  |
